Reference: ChEMBL document CHEMBL1144713, “New selective inhibitors of steroid 11beta-hydroxylation in the adrenal cortex. Synthesis and structure-activity relationship of potent etomidate analogues” (J Med Chem, 2008)

Columns and labels:
[1] = (§1) Displacement of [131I]IMTO from CYP450c 11 in Wistar rat adrenal membrane; type: cell membranes
In short: (§2)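 Crude membranes from whole adrenals of adult male Wistar rats, homogenized in 10 mM K2HPO4/10 mM HEPES pH 7.1 and washed; 0.06–0.1 mg original tissue per vial. Competitors at 0.1 nM–300 µM with 2 nM 131I-IMTO (carrier added) in buffer containing 150 mM NaCl, 23 °C, 20–30 min. Filtration, γ counting. Nonspecific binding with 10 µM ETO. IC50 and Hill coefficient from curve fit, mean ± SD.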

Rattus norvegicus = species: Rattus norvegicus; assay: as §1; type: cell membranes; in short: as §2
[2] = Inhibition on cortisol secretion in human NCI-H295 cells after 48 hrs; type: functional, cell-based; settings: for IC50: Homo sapiens, NCI-H295, 48 h
In short: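 NCI-h295 adrenocortical cells grown in RPMI 1640 with insulin, transferrin, selenium and 5% FCS. Compounds at 10 nM–100 µM added to 1 million cells/mL for 48 h, in triplicate. Supernatant cortisol measured by RIA and expressed as percent of control, with control from six uninhibited determinations. IC50 derived from these percentages.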

COC(=O)c1cncn1[C@H](C)c1cccc(I)c1
IC50 [1]: 4.44 nM

CC(C)OC(=O)c1cncn1[C@H](C)c1ccccc1
IC50 [1]: 1.42 nM

COC(=O)c1cncn1Cc1ccccc1
IC50 [1]: 28.8 nM | logIC50 (Rattus norvegicus): 1.46 | logIC50 [2]: 1.51 | IC50 [2]: 32.1 nM

COC(=O)c1cncn1[C@H](C)c1cccnc1
IC50 [1]: 20.7 nM | logIC50 (Rattus norvegicus): 1.32 | logIC50 [2]: 1.72 | IC50 [2]: 52.2 nM

COC(=O)c1cncn1[C@H](C)c1ccccc1
IC50 [1]: 3.69 nM | logIC50 (Rattus norvegicus): 0.57 | logIC50 [2]: 1.14 | IC50 [2]: 13.9 nM

COC(=O)c1cncn1[C@@H]1CCc2ccccc21
IC50 [1]: 3.26 nM

COC(=O)c1cncn1[C@H](C)c1ccc(Br)cc1
IC50 [1]: 8.95 nM

CCOC(=O)c1cncn1[C@H](C)c1ccccc1 [ETOMIDATE]
IC50 [1]: 1.08 nM | logIC50 (Rattus norvegicus): 0.033 | logIC50 [2]: 0.66 | IC50 [2]: 4.57 nM

CCOC(=O)c1cncn1[C@H](C)c1ccc(I)cc1
IC50 [1]: 4.37 nM

CON(C)C(=O)c1cncn1[C@H](C)c1ccccc1
IC50 [1]: 14 nM | logIC50 (Rattus norvegicus): 1.18 | logIC50 [2]: 1.45 | IC50 [2]: 19.5 nM

COC(=O)c1cncn1[C@@H](C)c1ccccc1
IC50 [1]: 492 nM | logIC50 (Rattus norvegicus): 2.69 | logIC50 [2]: 2.77 | IC50 [2]: 593 nM

C[C@H](c1ccccc1)n1cncc1C(=O)OCCF
IC50 [1]: 2.89 nM | logIC50 (Rattus norvegicus): 0.46 | logIC50 [2]: 1.11 | IC50 [2]: 8.92 nM

COC(=O)c1cncn1Cc1cccnc1
IC50 [1]: 870 nM

CC(=O)c1cncn1[C@H](C)c1ccccc1
IC50 [1]: 59.8 nM | logIC50 (Rattus norvegicus): 1.78 | logIC50 [2]: 1.96 | IC50 [2]: 59 nM

COC(=O)c1cncn1[C@H](C)c1ccc(CO)cc1
IC50 [1]: 3.29 nM

C[C@H](c1ccccc1)n1cncc1C(=O)O
IC50 [1]: 123000 nM

COC(=O)c1cncn1[C@H](C)c1ccc(I)cc1 [IODOMETOMIDATE I-123, R-]
IC50 [1]: 8.98 nM | logIC50 (Rattus norvegicus): 0.954 | logIC50 [2]: 0.84 | IC50 [2]: 6.95 nM

COC(=O)c1cncn1[C@H](C)c1ccc(C)cc1
IC50 [1]: 3.58 nM

CCCOC(=O)c1cncn1[C@H](C)c1ccccc1
IC50 [1]: 2.89 nM

CC[C@H](c1ccccc1)n1cncc1C(=O)OC
IC50 [1]: 6.23 nM

CNC(=O)c1cncn1[C@H](C)c1ccccc1
IC50 [1]: 215 nM | logIC50 (Rattus norvegicus): 2.33 | logIC50 [2]: 2.21 | IC50 [2]: 135 nM
